The values that follow come from ChEMBL document CHEMBL5046239, “Development of novel phenoxyalkylpiperidines as high-affinity Sigma-1 (σ1) receptor ligands with potent anti-amnesic effect” (Eur J Med Chem, 2022).

Experiment [1] concerns the target T1, Sigma intracellular receptor 2 (Rattus norvegicus, UniProt Q5U3Y7).
T1 sequence (Q5U3Y7 whole entry): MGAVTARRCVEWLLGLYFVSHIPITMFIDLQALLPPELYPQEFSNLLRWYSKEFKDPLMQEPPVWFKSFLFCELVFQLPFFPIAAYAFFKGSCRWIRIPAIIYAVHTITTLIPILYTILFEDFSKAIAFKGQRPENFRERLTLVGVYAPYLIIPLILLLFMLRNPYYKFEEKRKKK
As to the kind of experiment: Displacement of [3H]DTG from sigma 2 receptor in Wistar Han rat liver membranes measured after 120 mins by scintillation counting method. It is filed as cell membranes, Membrane. For orientation: Loss of bound radioactivity is the signal in a displacement assay; it reports binding, not function.

Experiment [2] has as its target Sigma non-opioid intracellular receptor 1 (Cavia porcellus, UniProt Q60492). As to the kind of experiment: Displacement of [3H](+)-pentazocine from sigma 1 receptor in guinea pig brain membranes measured after 120 mins by scintillation counting method. It is filed as cell membranes, Membrane.
The subject of another experiment is C6. As to the kind of experiment: Cytotoxicity against rat C6 cells assessed as cell viability measured after 48 hrs by MTT assay. In kind it is functional, cell-based. The following applies: C6, 48 h. A general note: Tetrazolium dyes change colour on reduction, which living cells bring about.
Experiment [3] concerns Mus musculus. As to the kind of experiment: Cognitive enhancing effect in dizocilpine induced amnesia Swiss mouse model assessed as increase in latency time at 0.03 to 0.3 mg/kg, ip pretreated for 10 mins followed by dizocilpine addition measured after 20 mins by step-through passive avoidance test. In kind it is functional, organism-based. The following applies: dose 0.03-0.3 mg/kg, time 30.0 min. The method, boiled down: (§1)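 Male Swiss OF-1 mice, 7–9 weeks old, n = 12–16 per group. Test drug given ip in saline 10 min before dizocilpine (0.15 mg/kg ip), which was given 20 min before the Y-maze session or passive avoidance training. NE-100 (1 mg/kg ip) was given at the same time as the test drug where used. Read-outs were Y-maze alternation and step-through latency at 24 h retention. Statistics were ANOVA with Dunnett's test, or Dunn's test for latency.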

Another experiment has as its system SH-SY5Y. The experiment is described as follows: Cytotoxicity against human SH-SY5Y cells assessed as cell viability measured after 48 hrs by MTT assay. In kind it is functional, cell-based. Put shortly:
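SH-SY5Y cells grown in MEM/Ham's F12 (1:1) with 10% FBS, glutamine and pen-strep at 37 °C, 5% CO2. Seeded at 25,000 cells/well and dosed the next day at 1–100 μM for 48 h. Solvent controls included. MTT 0.5 mg/mL for 3–4 h, formazan dissolved in DMSO/EtOH, absorbance read at 570/630 nm.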

Experiment [4] concerns Mus musculus. The experiment is described as follows: Cognitive enhancing effect in dizocilpine induced amnesia Swiss mouse model assessed as reduction in memory impairment at 0.03 to 0.3 mg/kg, ip pretreated for 10 mins followed by dizocilpine addition measured after 20 mins by Y-maze test. The note with it: dose 0.03-0.3 mg/kg, time 30.0 min. In kind it is functional, organism-based. Put shortly: as §1

The subject of the next experiment is HepG2. The experiment is described as follows: Cytotoxicity against human HepG2 cells assessed as cell viability measured after 48 hrs by MTT assay. It is filed as functional, cell-based. The note with it: HepG2, 48 h. The method, boiled down: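 HepG2 cells grown in MEM with 10% FBS, glutamine, pen-strep and NEAA at 37 °C, 5% CO2. Seeded at 25,000 cells/well and dosed the next day at 1–100 μM for 48 h. Solvent controls (EtOH, DMSO) included. MTT 0.5 mg/mL for 3–4 h, formazan dissolved in DMSO/EtOH, absorbance read at 570/630 nm.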

A further experiment relates to MCF7. The experiment is described as follows: Cytotoxicity against human MCF7 cells assessed as cell viability measured after 48 hrs by MTT assay. It is filed as functional, cell-based. The note with it: MCF7, 48 h. Put shortly:
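MCF7 cells grown in DMEM with 10% FBS, glutamine and pen-strep at 37 °C, 5% CO2. Seeded at 25,000 cells/well and dosed the next day at 1–100 μM for 48 h. Solvent controls included. MTT 0.5 mg/mL for 3–4 h, formazan dissolved in DMSO/EtOH, absorbance read at 570/630 nm.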

Experiment [5] concerns Mus musculus. As to the kind of experiment: Cognitive enhancing effect in dizocilpine induced amnesia Swiss mouse model assessed as increase in latency time at 0.03 to 0.3 mg/kg, ip pretreated for 10 mins followed by dizocilpine addition in presence of NE-100 measured after 20 mins by step-through passive avoidance test. It is filed as functional, organism-based. The following applies: dose 0.03-0.3 mg/kg, time 30.0 min. The method, boiled down:
as §1

In experiment [6] the test system is Mus musculus. The experiment is described as follows: Cognitive enhancing effect in dizocilpine induced amnesia Swiss mouse model assessed as reduction in memory impairment at 0.03 to 0.3 mg/kg, ip pretreated for 10 mins followed by dizocilpine addition in presence of NE-100 measured after 20 mins by Y-maze test. The following applies: dose 0.03-0.3 mg/kg, time 30.0 min. It is filed as functional, organism-based. The method, boiled down: as §1

Experiment [7] concerns Mus musculus. As to the kind of experiment: Cognitive enhancing effect in dizocilpine induced amnesia Swiss mouse model assessed as increase in latency time at 1 to 10 mg/kg, ip pretreated for 10 mins followed by dizocilpine addition in presence of NE-100 measured after 20 mins by step-through passive avoidance test. In kind it is functional, organism-based. The note with it: dose 1-10 mg/kg, time 30.0 min. Put shortly:
as §1

Experiment [8] concerns Mus musculus. The experiment is described as follows: Cognitive enhancing effect in dizocilpine induced amnesia Swiss mouse model assessed as reduction in memory impairment at 1 to 10 mg/kg, ip pretreated for 10 mins followed by dizocilpine addition in presence of NE-100 measured after 20 mins by Y-maze test. In kind it is functional, organism-based. The following applies: dose 1-10 mg/kg, time 30.0 min. The method, boiled down: as §1

Experiment [9] deals with Mus musculus. As to the kind of experiment: Cognitive enhancing effect in dizocilpine induced amnesia Swiss mouse model assessed as reduction in memory impairment at 1 to 10 mg/kg, ip pretreated for 10 mins followed by dizocilpine addition measured after 20 mins by Y-maze test. The note with it: dose 1-10 mg/kg, time 30.0 min. It is filed as functional, organism-based. Put shortly: as §1

Experiment [10] concerns Mus musculus. As to the kind of experiment: Cognitive enhancing effect in dizocilpine induced amnesia Swiss mouse model assessed as increase in latency time at 1 to 10 mg/kg, ip pretreated for 10 mins followed by dizocilpine addition measured after 20 mins by step-through passive avoidance test. In kind it is functional, organism-based. The note with it: dose 1-10 mg/kg, time 30.0 min. The method, boiled down:
as §1

Calls of active or inactive are those of the source. The rule behind the calls is not given here.

Sequence of Sigma non-opioid intracellular receptor 1 (Q60492 whole entry): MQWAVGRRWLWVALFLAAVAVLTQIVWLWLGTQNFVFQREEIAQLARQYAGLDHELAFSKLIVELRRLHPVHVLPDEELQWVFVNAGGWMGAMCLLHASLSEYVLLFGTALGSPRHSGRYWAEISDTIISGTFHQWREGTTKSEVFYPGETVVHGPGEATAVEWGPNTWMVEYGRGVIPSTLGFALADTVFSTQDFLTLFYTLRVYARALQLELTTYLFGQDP

For the molecule `COc1ccc(OCCCN2[C@H](C)CCC[C@@H]2C)cc1`, the results for the inhibition constant (Ki) in experiment [1] and in experiment [2] were 52.5 nM and 23.5 nM, respectively.

Regarding `CC1CCN([C@@H](C)COc2ccc(Cl)cc2)CC1`, the Ki (in general, a measure of affinity in units of concentration, obtained from inhibition or displacement) in experiment [1] was 186 nM; in experiment [2], 0.34 nM.

`COc1ccc(OCCN2CCCC[C@@H]2C)cc1`: the Ki was found to be 175 nM in experiment [1] and 43.4 nM in [2].

With `CC1CCN([C@H](C)COc2ccc(Cl)cc2)CC1`, the inhibition constant Ki in experiment [1] is 52.3 nM; in [2] it was 1.18 nM. Also, the EC50 (usually the concentration at which the effect is half-maximal) with C6 is more than 100000 nM.

Turning to `COc1ccc(OCCN2C(C)(C)CCCC2(C)C)cc1`, the values for the inhibition constant (Ki) in experiment [1] and in experiment [2] were 809 nM and more than 5000 nM, respectively. In addition, in the experiment with C6, the EC50 was more than 100000 nM.

As for `COc1ccc(OC[C@H](C)N2CCC(C)CC2)cc1`, the Ki in experiment [1] was 723 nM; in [2], 1.49 nM.

Turning to `CC1(C)CCCC(C)(C)N1CCOc1ccc(Cl)cc1`, the Ki was 411 nM in [1] and more than 5000 nM in experiment [2]. For the same molecule, in the experiment with C6, the EC50 was more than 100000 nM.

Take `C[C@@H]1CCCCN1CCOc1ccc(Cl)cc1`: the inhibition constant Ki in [1] came out at 77.8 nM; in [2], 20.6 nM.

For `C[C@H]1CCCCN1CCOc1ccc(Cl)cc1`, the Ki in experiment [1] worked out at 69.8 nM; in experiment [2], 16.6 nM.

As for `COc1ccc(OC[C@@H](C)N2CCC(C)CC2)cc1`, the figures for the Ki in [1] and in [2] were 187 nM and 1.16 nM, respectively. In addition, the concentration giving a half-maximal response (EC50) in the experiment with C6 is more than 100000 nM.

Consider `C[C@@H]1CCC[C@H](C)N1CCOc1ccc(Cl)cc1`, for which the inhibitory constant (Ki) amounted to 116 nM in experiment [1] and 59.4 nM in experiment [2].

In the case of `COc1ccc(OCCN2[C@H](C)CCC[C@@H]2C)cc1`, the figures for the Ki in experiment [1] and in experiment [2] were 636 nM and 379 nM, respectively.

As for `CC1CCN(CCOc2ccc(Cl)cc2)CC1`, the outcome in the experiment on Mus musculus [3] and in the experiment on Mus musculus [4] was Active. The molecule also returned a Ki in experiment [1] of 239 nM. The EC50 in the experiment on SH-SY5Y, in the experiment with HepG2, in the experiment with MCF7 and in the experiment with C6 was more than 100000 nM each time. Besides, the outcome in the experiment on Mus musculus [5] and in the experiment on Mus musculus [6] was inactive.

Consider `COc1ccc(OCCN2CCCC[C@H]2C)cc1`, for which the figures for the inhibition constant Ki in experiment [1] and in experiment [2] were 300 nM and 35.9 nM, respectively.

Consider `C[C@@H]1CCC[C@H](C)N1CCCOc1ccc(Cl)cc1`, for which the Ki worked out at 17.2 nM in [1] and 4.43 nM in [2].

Consider `COc1ccc(OCCN2CCC(C)CC2)cc1`, for which the outcome with Mus musculus [7] and in the experiment on Mus musculus [8] was inactive. Also, the inhibitory constant (Ki) was found to be 170 nM in [1] and 0.89 nM in experiment [2]. Besides, the result in the experiment on Mus musculus [9] and in the experiment with Mus musculus [10] was Active. The concentration for a half-maximal effect (EC50) in the experiment with SH-SY5Y, with HepG2, with MCF7 and in the experiment with C6 was more than 100000 nM in each case.
